Data set [1] deals with Influenza A virus. As to the kind of experiment: Antiviral activity against Influenza A virus A/WSN/33(H1N1) infected in MDCK cells assessed as inhibition of neuraminidase activity using 2'-(4-methylumbelliferyl)-alpha-D-N-acetylneuraminic acid substrate pretreated with cells for 24 hrs followed by viral infection measured after 20 hrs by fluorescence assay. Format: functional, organism-based. As to conditions: A/WSN/1933(H1N1). The essentials:
(§1)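 MDCK cells at 1 × 10^4 cells/well in DMEM with 0.3% FBS, 1% penicillin/streptomycin and 1% DMSO. After 24 h, serially diluted compound was added for a further 24 h. Cells were infected with A/WSN/33 at 250 IU/well for 20 h at 37 °C. Supernatant was replaced with 25 μM MUNANA in 33 mM MES, pH 6.5, for 45 min at 30 °C. Reaction stopped with glycine pH 10.5/25% ethanol; fluorescence read at ex 355/em 460 nm. EC50 averaged over n ≥ 2.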

A short description of data set [2]: Cytotoxicity against MDCK cells after 10 mins by CellTiter-Glo assay. It is filed as cell-based, Canis lupus familiaris. Particulars: dog. The essentials: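 Uninfected cultures run in parallel with the MDCK neuraminidase antiviral assay. CellTiter-Glo reagent added, 10 min at room temperature, luminescence read.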
Background: Cellular ATP, detected with luciferase, serves as a proxy for viable cell number.

For data set [3], the system named is MDCK. In words: Prodrug conversion in MDCK cells assessed as ((2R,3S,4R,5S)-5-(2-carbamoyl-3-fluoropyridin-4-yl)-3,4-dihydroxytetrahydrofuran-2-yl)methyl tetrahydrogen triphosphate level per million cells at 50 uM after 24 hrs by LC-MS/Ms analysis. It is filed as ADME, cell-based, Canis lupus familiaris. Particulars: dog, BLD = below limit of detection.
The subject of data set [4] is A549. In words: Prodrug conversion in human A549 cells assessed as ((2R,3S,4R,5S)-5-(2-carbamoyl-3-fluoropyridin-4-yl)-3,4-dihydroxytetrahydrofuran-2-yl)methyl tetrahydrogen triphosphate level per million cells at 50 uM after 24 hrs by LC-MS/Ms analysis. It is filed as ADME, cell-based. Particulars: a549, 24 h, BLD = below limit of detection.
Data set [5] relates to A549. In words: Prodrug conversion in human A549 cells assessed as ((2R,3S,4R,5S)-5-(2-carbamoyl-3-fluoropyridin-4-yl)-3,4-dihydroxytetrahydrofuran-2-yl)methyl dihydrogen phosphate level per million cells at 50 uM after 24 hrs by LC-MS/Ms analysis. It is filed as ADME, cell-based. As to conditions: a549, 24 h.
Data set [6] relates to Influenza A virus. In words: Antiviral activity against Influenza A virus infected in MDCK cells. Format: functional, organism-based. In outline: as §1
Data set [7] has as its system MDCK. In words: Prodrug conversion in MDCK cells assessed as ((2R,3S,4R,5S)-5-(2-carbamoyl-3-fluoropyridin-4-yl)-3,4-dihydroxytetrahydrofuran-2-yl)methyl dihydrogen phosphate level per million cells at 50 uM after 24 hrs by LC-MS/Ms analysis. Format: ADME, cell-based, Canis lupus familiaris. As to conditions: dog.
The test system of data set [8] is Influenza A virus. As to the kind of experiment: Antiviral activity against Influenza A virus A/WSN/33(H1N1) infected in human A549 cells. Format: functional, organism-based. As to conditions: A/WSN/1933(H1N1).
Data set [9] is described as follows: Prodrug conversion in NHBE cells assessed as ((2R,3S,4R,5S)-5-(2-carbamoyl-3-fluoropyridin-4-yl)-3,4-dihydroxytetrahydrofuran-2-yl)methyl tetrahydrogen triphosphate level per million cells at 50 uM after 24 hrs by LC-MS/Ms analysis. It is filed as ADME, cell-based. As to conditions: human, BLD = below limit of detection.
Data set [10] can be described thus: Prodrug conversion in NHBE cells assessed as ((2R,3S,4R,5S)-5-(2-carbamoyl-3-fluoropyridin-4-yl)-3,4-dihydroxytetrahydrofuran-2-yl)methyl dihydrogen phosphate level per million cells at 50 uM after 24 hrs by LC-MS/Ms analysis. As to conditions: human. Format: ADME, cell-based.
A short description of data set [11]: Inhibition of recombinant human Norovirus GII.4 RNA-dependent RNA polymerase expressed in Escherichia coli assessed as inhibition of [3H]UTP incorporation using HCV 5'-untranslated region RNA template incubated for 2.5 hrs by radiometric assay.
The nature of data set [12]: Inhibition of human rhinovirus 16 RNA-dependent RNA polymerase assessed as inhibition of [3H]UTP incorporation using HCV 5'-untranslated region RNA template incubated for 2.5 hrs by radiometric assay. On the set-up: species or system rhinovirus A16.
Data set [13] can be described thus: Inhibition of HCV NS5B RNA-dependent RNA polymerase assessed as inhibition of [3H]CTP incorporation using HCV 5'-untranslated region RNA template incubated for 2 hrs. On the set-up: species or system Hepacivirus hominis.
The test system of data set [14] is Tni. As to the kind of experiment: Binding affinity to recombinant Influenza A virus A/chicken/Nanchang/3-120/01(H3N2) RNA polymerase subunit C-terminal TAP/His6-tagged PA/PB1/PB2 expressed in Tni cells assessed as compound incorporation by measuring 14-mer product formation using 5'-pApG/14-nucleotide RNA with U as nucleotide as primer/template at 100 uM after 30 mins in presence of [alpha-33P]CTP by PAGE analysis. It is filed as cell-based.

The test system of data set [15] is Tni. In words: Binding affinity to recombinant Influenza A virus A/chicken/Nanchang/3-120/01(H3N2) RNA polymerase subunit C-terminal TAP/His6-tagged PA/PB1/PB2 expressed in Tni cells assessed as compound incorporation by measuring 10 to 14-mer product formation using 5'-pApG/14-nucleotide RNA with C as nucleotide as primer/template at 100 uM after 30 mins in presence of [alpha-33P]CTP by PAGE analysis. Format: cell-based.

In data set [16] the test system is A549. As to the kind of experiment: Drug metabolism in human A549 cells assessed as nucleoside triphosphate formation at 50 uM after 24 hrs by LC-MS/Ms analysis. Particulars: a549, 24 h, BLD = below limit of detection. It is filed as ADME, cell-based.

Activity calls are given as the source filed them. The rule behind the calls is not given here.

For orientation: EC50 means the concentration giving half of the maximal effect. Broadly, the CC50 is the concentration giving 50% cytotoxicity. A higher CC50 goes with better tolerance by the cells. Regarding `COc1c(C(N)=O)ccnc1[C@@H]1O[C@H](CO)[C@@H](O)[C@H]1O`, the EC50 in the data set on Influenza A virus [1] was found to be 88 µM. The compound further showed a CC50 at 10 min in data set [2] of 207 µM.

In the case of `C[C@H](NP(=O)(OC[C@H]1O[C@@H](c2ccnc(C(N)=O)c2F)[C@H](O)[C@@H]1O)Oc1ccccc1)C(=O)CC1CCCCC1` (some centres not stated), the Drug metabolism entry is recorded as “BLD” in the data set with MDCK [3]; “BLD” in the data set with A549 [4]; 59.5 pmol with A549 [5]; 44.7 pmol in the data set on MDCK [7]; “BLD” in data set [9]; 42.6 pmol in data set [10]. Moreover, the EC50 in the data set on Influenza A virus [6] is 129 µM; in the data set with Influenza A virus [8] it was 74.1 µM; with Influenza A virus [1], 129 µM.

On to `NC(=O)c1nccc([C@@H]2O[C@H](CO)[C@@H](O)[C@H]2F)c1F`, for which the EC50 in the data set on Influenza A virus [1] was determined as 87 µM. In [2], the CC50 at 10 min worked out at 306 µM.

As to `C=Cc1c([C@@H]2O[C@H](CO)[C@@H](O)[C@H]2O)ccnc1C(N)=O`, the EC50 with Influenza A virus [1] turned out to be 58 µM. In addition, it took 152 µM to reach half-maximal cytotoxicity in data set [2] (CC50 at 10 min).

In general, IC50 refers to the concentration that gives 50% inhibition. `NC(=O)c1nccc([C@@H]2O[C@H](COP(=O)(O)OP(=O)(O)OP(=O)(O)O)[C@@H](O)[C@H]2O)c1F`: the IC50 in data set [11] was 3.5 µM; in [12] it was 4 µM; in [13], 5.3 µM. Also, the result in the data set with Tni [14] and with Tni [15] was Active.

On to `Cn1cc([C@@H]2O[C@H](CO)[C@@H](O)[C@H]2O)c(=O)c(C(N)=O)n1`, for which the EC50 in the data set with Influenza A virus [1] is 91 µM. The CC50 at 10 min in [2] turned out to be 291 µM. In the data set with A549 [16], the Drug metabolism result is “BLD”.

Consider `NC(=O)c1nccc([C@@H]2O[C@H](CO)[C@@H](O)[C@H]2O)c1O`, for which the EC50 in the data set with Influenza A virus [1] was determined as 1.3 µM. Besides, in [2], half-maximal cytotoxicity (CC50 at 10 min) was put at 2 µM.

Take `C#Cc1c([C@@H]2O[C@H](CO)[C@@H](O)[C@H]2O)ccnc1C(N)=O`: in the data set on Influenza A virus [1], the EC50 was found to be 36 µM. The CC50 at 10 min in data set [2] turned out to be 98 µM.

Source of the values: ChEMBL document CHEMBL3817756, “Synthesis and Anti-Influenza Activity of Pyridine, Pyridazine, and Pyrimidine C-Nucleosides as Favipiravir (T-705) Analogues” (J Med Chem, 2016).
